Columns and labels:
PC-3 [1] = experiment: Inhibition of human prostate cancer cell line PC-3 growth; format: functional, cell-based
MDA-MB-231 [2] = experiment: Inhibition of human breast cancer cell line MDA-MB-231 growth; format: functional, cell-based
Nucleic Acid [3] = experiment: ability to interact with DNA was assessed by a DNA/ethidium bromide dye displacement assay, expressed as DC50 for polydAdT; format: nucleic-acid assay
Outline: (§1)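 Ethidium displacement run by an adapted literature method: 2.5 µM polydAdT with 1.5 µM ethidium bromide in 3.75 mM Tris/NaCl, pH 8.0. Compound added to the DNA–dye complex; DC50 reported.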

MES-SA = experiment: Compound was evaluated for cytotoxic activity against the following human cancer cell Uterine cancer cell line Mes-SA; format: functional, cell-based
Outline: (§2)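 SK-OV-3, Mes-SA and multidrug-resistant Mes-SA/Dx5 cultured in McCoy's 5A with 1 mM aminoguanidine, penicillin/streptomycin and 10% FBS.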

[4] = system: Mes-SA/Dx5 (Homo sapiens); experiment: Compound was evaluated for cytotoxic activity against the following human cancer cell MDR Uterine cancer cell line Mes-SA/Dx5
SK-MEL-5 = experiment: Compound was evaluated for cytotoxic activity against human melanoma cell line SK-Mel-5; format: functional, cell-based
Outline: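 SK-Mel-5 maintained in EMEM supplemented with 1 mM aminoguanidine, 50 U/mL penicillin, 50 µg/mL streptomycin and 10% FBS.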

PC-3 [5] = experiment: Compound was evaluated for cytotoxic activity against human prostate cancer cell line PC-3; format: functional, cell-based
T47D = experiment: Compound was evaluated for cytotoxic activity against the following human cancer cell Breast cancer cell line T47 D; format: functional, cell-based
Outline: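 T47.D in RPMI 1640 with 1 mM aminoguanidine, penicillin/streptomycin, 10% FBS, 1 mM sodium pyruvate, 2 mM L-glutamine and 0.4% insulin.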

SK-OV-3 = experiment: Compound was evaluated for cytotoxic activity against human ovarian cancer cell line SK-OV-3; format: functional, cell-based; outline: as §2
MDA-MB-231 [6] = experiment: Compound was evaluated for cytotoxic activity against human breast cancer cell line MDA-MB-231; format: functional, cell-based
Outline: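 MDA-MB-231 grown in medium with 1 mM aminoguanidine, 50 U/mL penicillin, 50 µg/mL streptomycin, 10% FBS and 2 mM L-glutamine. Drug added 24 h after plating, cells grown a further 72 h. Cell number by MTS; IC50 (µM), some values as mean ± error (n).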

A-375 = experiment: Compound was evaluated for cytotoxic activity against human melanoma cell line A375; format: functional, cell-based
Outline: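 A375 melanoma medium contained 1 mM aminoguanidine, penicillin/streptomycin, 10% FBS, 1 mM sodium pyruvate and 2 mM L-glutamine.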

Nucleic Acid [7] = experiment: Ability to interact with DNA was assessed by a DNA/ethidium bromide dye displacement assay, expressed as DC50 for polydAdT; format: nucleic-acid assay; outline: as §1

In the case of `Nc1cccc(CNCCCCNCc2cccc(N)c2)c1`, the IC50 (PC-3 [1]) is reported as over 300 µM and the IC50 (MDA-MB-231 [2]) is reported as over 300 µM.
In the case of `NCCCCNCc1ccc([N+](=O)[O-])cc1`, the IC50 (PC-3 [1]) is reported as 50 µM and the IC50 (MDA-MB-231 [2]) is reported as 201 µM.
Compound `c1ccc2c(CNCc3ccc(CNCc4cccc5ccccc45)cc3)cccc2c1` has an IC50 (PC-3 [1]) of 14 µM and an IC50 (MDA-MB-231 [2]) of 7 µM.
`Cn1cc(NC(=O)c2cc(NC(=O)c3cc(NC=O)cn3C)cn2C)cc1C(=O)NCCC(=N)N` [STALLIMYCIN] showed a DC50 (Nucleic Acid [3]) of 44 µM.
`COc1ccc(CNCCCCNCc2ccc(OC)cc2)cc1` was tested, and the IC50 (PC-3 [1]) was 6 µM and the IC50 (MDA-MB-231 [2]) was 21 µM.
`O=[N+]([O-])c1cccc(CNCCCCNCc2cccc([N+](=O)[O-])c2)c1` showed an IC50 (PC-3 [1]) of 9 µM and an IC50 (MDA-MB-231 [2]) of 18 µM.
`COc1cc(CNCCCCNCc2cc(OC)c(OC)c(OC)c2)cc(OC)c1OC` showed an IC50 (PC-3 [1]) of 58 µM and an IC50 (MDA-MB-231 [2]) of 58 µM.
In the case of `c1ccc(N(c2ccccc2)c2ccc(CNCCCCNCc3ccc(N(c4ccccc4)c4ccccc4)cc3)cc2)cc1`, the IC50 (MES-SA) is reported as 0.64 µM, the IC50 [4] is reported as 0.61 µM and the IC50 (SK-MEL-5) is reported as 0.94 µM. It also gave an IC50 (PC-3 [5]) of 0.6 µM, a DC50 (Nucleic Acid [3]) of 9.4 µM and an IC50 (T47D) of 0.65 µM. The IC50 (SK-OV-3) was 0.68 µM, the IC50 (MDA-MB-231 [6]) was 0.62 µM and the IC50 (A-375) was 0.4 µM.
Work on `O=[N+]([O-])c1ccccc1CNCCCCNCc1ccccc1[N+](=O)[O-]` yielded an IC50 (PC-3 [1]) of 23 µM and an IC50 (MDA-MB-231 [2]) of 62 µM.
`c1ccc2c(CNCCCCNCc3cccc4ccccc34)cccc2c1` gave an IC50 (MES-SA) of 10.1 µM, an IC50 [4] of 7.2 µM and an IC50 (SK-MEL-5) of 4.6 µM. For the same compound, the DC50 (Nucleic Acid [7]) was 8.7 µM, the IC50 (PC-3 [5]) was 10 µM and the IC50 (T47D) was 6.5 µM. It also gave an IC50 (SK-OV-3) of 8.5 µM, an IC50 (MDA-MB-231 [6]) of 9.1 µM and an IC50 (A-375) of 5.4 µM.
`c1ccc(-c2ccc(CNCCCNCc3ccc(-c4ccccc4)cc3)cc2)cc1` was tested, and the IC50 (PC-3 [1]) was 0.8 µM and the IC50 (MDA-MB-231 [2]) was 2 µM.
Compound `c1ccc2c(CNCCCCCNCc3cccc4ccccc34)cccc2c1` has an IC50 (PC-3 [1]) of 6.5 µM and an IC50 (MDA-MB-231 [2]) of 8.3 µM.
For `c1ccc(-c2ccc(CNCCCCCNCc3ccc(-c4ccccc4)cc3)cc2)cc1`, the IC50 (PC-3 [1]) was 0.48 µM and the IC50 (MDA-MB-231 [2]) was 1.3 µM.
In the case of `c1cc(CNCc2cccc3ccccc23)cc(CNCc2cccc3ccccc23)c1`, the IC50 (PC-3 [1]) is reported as 20 µM and the IC50 (MDA-MB-231 [2]) is reported as 19 µM.
`COc1ccc(CNCCCCNCc2ccc(OC)c3ccccc23)c2ccccc12` was tested, and the IC50 (PC-3 [1]) was 3.2 µM and the IC50 (MDA-MB-231 [2]) was 2.8 µM.
`NCCCCNCc1ccccc1` was tested, and the IC50 (PC-3 [1]) was 211 µM and the IC50 (MDA-MB-231 [2]) was over 300 µM.
`CC(CCC(C)NCc1cccc2ccccc12)NCc1cccc2ccccc12` (stereo not given) was tested, and the IC50 (PC-3 [1]) was 7 µM and the IC50 (MDA-MB-231 [2]) was 5 µM.
`c1ccc2c(CCNCCCCNCCc3cccc4ccccc34)cccc2c1` showed an IC50 (PC-3 [1]) of 37 µM and an IC50 (MDA-MB-231 [2]) of 25 µM.
For `c1ccc2c(CNCCCNCc3cccc4ccccc34)cccc2c1`, the IC50 (PC-3 [1]) was 4.3 µM and the IC50 (MDA-MB-231 [2]) was 5.1 µM.
`N#Cc1ccc(CNCCCCNCc2ccc(C#N)cc2)cc1` was tested, and the IC50 (PC-3 [1]) was 22 µM and the IC50 (MDA-MB-231 [2]) was 84 µM.
In the case of `Nc1ccccc1CNCCCCNCc1ccccc1N`, the IC50 (PC-3 [1]) is reported as 98 µM and the IC50 (MDA-MB-231 [2]) is reported as 146 µM.
Work on `c1ccc2c(CNCCCCNCc3c4ccccc4cc4ccccc34)c3ccccc3cc2c1` yielded an IC50 (PC-3 [1]) of 2.7 µM and an IC50 (MDA-MB-231 [2]) of 3.5 µM.
`c1ccc2c(CNCCCCNCc3ccnc4ccccc34)ccnc2c1` showed an IC50 (PC-3 [1]) of 8.4 µM and an IC50 (MDA-MB-231 [2]) of 9.4 µM.
`c1cc2c(cc1CNCCCCNCc1ccc3c(c1)OCO3)OCO2` showed an IC50 (PC-3 [1]) of 56 µM and an IC50 (MDA-MB-231 [2]) of 70 µM.
`c1ccc2cc(CNCCCCNCc3ccc4ccccc4c3)ccc2c1` gave an IC50 (PC-3 [1]) of 2.5 µM and an IC50 (MDA-MB-231 [2]) of 2.1 µM.
In the case of `O=[N+]([O-])c1ccc(CNCCCCNCc2ccc([N+](=O)[O-])cc2)cc1`, the IC50 (PC-3 [1]) is reported as 143 µM and the IC50 (MDA-MB-231 [2]) is reported as 205 µM.
Work on `N#Cc1cccc(CNCCCCNCc2cccc(C#N)c2)c1` yielded an IC50 (PC-3 [1]) of 10 µM and an IC50 (MDA-MB-231 [2]) of 42 µM.
`CN(C)c1ccc(CNCCCCNCc2ccc(N(C)C)cc2)cc1` gave an IC50 (PC-3 [1]) of 56 µM and an IC50 (MDA-MB-231 [2]) of 197 µM.
`[N-]=[N+]=Nc1cccc(CNCCCCNCc2cccc(N=[N+]=[N-])c2)c1` showed an IC50 (PC-3 [1]) of 15 µM and an IC50 (MDA-MB-231 [2]) of 19 µM.
`Clc1ccc(CNCCCCNCc2ccc(Cl)c(Cl)c2)cc1Cl` gave an IC50 (PC-3 [1]) of 20 µM and an IC50 (MDA-MB-231 [2]) of 65 µM.
`NCCCCNCc1cccc2ccccc12` gave an IC50 (PC-3 [1]) of 211 µM and an IC50 (MDA-MB-231 [2]) of over 300 µM.
`c1ccc2c(c1)Cc1cc(CNCCCCNCc3ccc4c(c3)Cc3ccccc3-4)ccc1-2` gave an IC50 (PC-3 [1]) of 1.85 µM and an IC50 (MDA-MB-231 [2]) of 6.6 µM.
Work on `c1ccc(-c2ccc(CNCCCCNCc3ccc(-c4ccccc4)cc3)cc2)cc1` yielded an IC50 (PC-3 [5]) of 0.77 µM, an IC50 (SK-OV-3) of 0.74 µM and an IC50 (MDA-MB-231 [6]) of 1.92 µM. For the same compound, the IC50 (A-375) was 0.59 µM.
Compound `c1ccc2c(CNCCCCNCc3c[nH]c4ccccc34)c[nH]c2c1` has an IC50 (PC-3 [1]) of 51 µM and an IC50 (MDA-MB-231 [2]) of 77 µM.
`O=C1c2cccc3cccc(c23)C(=O)N1CCNCCCNCCN1C(=O)c2cccc3cccc(c23)C1=O` [ELINAFIDE] was tested, and the IC50 (PC-3 [1]) was 0.07 µM and the IC50 (MDA-MB-231 [2]) was 0.06 µM.
